Results reported in ChEMBL document CHEMBL1147384, “Cytotoxic diterpenoids from the brown alga Dilophus ligulatus” (1993).
Values after ≈ are worked out from the molar mass of the structure shown.

Assays:
Assay type in all cases: functional
Conditions in all cases: read-out: ED50 (the source's name)
KB = assay: Cytotoxicity against human KB cells
How it was run: (§1)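 Run under the lab's standard cytotoxicity protocols with mercaptopurine as the positive standard. Activity is given as ED50 in μg/ml. Cells were human nasopharynx carcinoma KB, human lung carcinoma NSCLC-N6, murine leukemia P-388, and P-388/DOX, a P-388 line expressing the multidrug-resistance (mdr) gene.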

P388 [1] = assay: Cytotoxicity against mouse P388 cells; how it was run: as §1
P388 [2] = assay: Cytotoxicity against mouse doxorubicin-resistant P388 cells; how it was run: as §1
[3] = Cytotoxicity against human NSCLC-N6 cells; how it was run: as §1

Row | SMILES | EC50 (KB) [µg/mL] | EC50 (P388 [1]) [µg/mL] | EC50 (P388 [2]) [µg/mL] | EC50 [3] [µg/mL]
1 | CC(=O)O[C@H]1C[C@H](C)[C@H]2C[C@H]2C2=C(COC2=O)[C@H]1[C@H](C)CCC=C(C)C [ACETOXYCRENULIDE] | > 10 | > 10 | > 10 | > 10
2 | CC(=O)O[C@@H]1C(=O)C2C1CC/C=C(\C)CC[C@@H]2[C@H](C)CCC=C(C)C (some centres undefined) [ACETYLCORIACENONE] | > 10 | 4.4 (≈ 12.7 µM) | > 10 | 5.4 (≈ 15.6 µM)
3 | CC(=O)O/C=C1/CC/C=C(\C)C[C@@H]2OC(=O)[C@H]1[C@H]2[C@@H](C)CCC=C(C)C [DILOPHOLIDE] | 1.5 (≈ 4.16 µM) | 0.5 (≈ 1.39 µM) | 12 (≈ 33.3 µM) | 3.3 (≈ 9.15 µM)
4 | CC(=O)OC[C@H]1/C(C=O)=C\C/C=C(\C)C[C@H](O)[C@@H]1[C@@H](C)CCC=C(C)C [HYDROXYACETYLDICTYOLAL] | 2.1 (≈ 5.79 µM) | 3.9 (≈ 10.8 µM) | 9.3 (≈ 25.7 µM) | 10 (≈ 27.6 µM)
5 | CC(=O)O[C@H]1C(=O)C2C1CC/C=C(\C)CC[C@@H]2[C@H](C)CCC=C(C)C (some centres undefined) [ISOACETYLCORIACENONE] | > 10 | 6 (≈ 17.3 µM) | > 10 | 6.82 (≈ 19.7 µM)
6 | Sc1ncnc2nc[nH]c12 [MERCAPTOPURINE ANHYDROUS] | 0.54 (≈ 3.55 µM) | 0.7 (≈ 4.6 µM) | 0.25 (≈ 1.64 µM) | 0.76 (≈ 4.99 µM)
